Most compounds without a hit are left out; they make up all but 4.1% or so of the library.
RGS4 act: RGS4 potentiation or activation; HEK293 M3R/inducible RGS4, carbachol calcium flux Fluo4; stronger effect = lower value; B-score at 10 µM; 310,000 compounds, 0.92% hits;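 active = B-score of the integrated calcium signal more than 4 SD below the library mean, with starting fluorescence not abnormally high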;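 note: negative B-score means reduced calcium response which marks RGS4 activation or potentiation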
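Assay system: HEK293 FlpIn-TREx cells, stable M3R, doxycycline-inducible RGS4 / Probe or stimulus: carbachol, ECmax concentration / Times: overnight RGS4 induction, 30 min dye load 37 °C, 20 min compound RT / Signal: kinetic calcium fluorescence imaging with Fluo4-AM dye, 2 µM / Measure: Agonist-evoked peak-minus-minimum fluorescence over baseline, integrated ratio, B score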
MrgX1 PAM: allosterically activates human MrgX1 receptor signaling; B-score at 10 µM; 310,000 compounds, 0.63% hits; AID 588675; MrgX1-HEK293, Fluo-4 calcium flux, FDSS; stronger effect = higher value;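 active = plate-corrected calcium response at least 3 library SD above typical, normal starting fluorescence, not activating the receptor alone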;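 note: compound read alongside a low EC10 to EC30 dose of BAM8-22 agonist; peak minus trough fluorescence over baseline measured at the second addition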
Target sequence (Q96LB2 whole entry, looked up): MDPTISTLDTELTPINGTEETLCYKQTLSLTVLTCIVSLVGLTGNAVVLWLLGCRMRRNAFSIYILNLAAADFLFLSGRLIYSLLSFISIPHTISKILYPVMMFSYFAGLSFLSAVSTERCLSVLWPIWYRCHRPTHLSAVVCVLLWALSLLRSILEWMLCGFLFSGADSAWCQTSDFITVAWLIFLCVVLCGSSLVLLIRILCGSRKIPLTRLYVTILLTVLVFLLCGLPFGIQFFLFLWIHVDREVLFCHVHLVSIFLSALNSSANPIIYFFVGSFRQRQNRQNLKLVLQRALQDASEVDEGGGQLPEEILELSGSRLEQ
MrgX1 antagonist: human MrgX1 receptor antagonism, primary screen; 310,000 compounds, 1.3% hits; MRGX1-HEK293 calcium flux, Fluo-4, BAM8-22 antagonism; stronger effect = lower value; B-score at 10 µM;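 active = calcium-response B-score plate-corrected more than 3 library SD below zero, starting fluorescence within 5 deviations, no agonist response on first addition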;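 note: peak minus trough fluorescence over baseline after final BAM8-22 challenge near maximal dose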
MrgX1 agonist: agonists of human MrgX1 receptor; MrgX1-HEK293 cells, Fluo-4 calcium fluorescence, agonist mode; stronger effect = higher value; 310,000 compounds, 0.44% hits; B-score at 10 µM;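 active = calcium response B-score plate-corrected fluorescence ratio at least 3 library SD, with starting fluorescence B-score inside 5 SD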
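Test system: HEK293 cells stably expressing human MrgX1 receptor; Input: fifteen thousand cells per well; Dosing: compound delivered in addition one of three; Schedule: overnight seeding, then 1 h dark dye loading; Technique: Fluo-4 NW calcium fluorescence; Measure: B-scored fluorescence response ratio; Controls: positive and negative controls per plate.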
Kir21 block: inhibitors of mouse Kir2.1 inward-rectifier potassium channel | B-score at 10 µM | HEK293-Kir2.1, FluxOR thallium flux fluorescence; stronger effect = lower value | P35561 | 310,000 compounds, 0.85% hits | AID 1672;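 active = fluorescence ratio B-score at or below minus 3 SD of library scores, with starting-brightness B-score within 2 SD, cut at about -4.2 in these data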;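 note: channel flux triggered by added potassium and thallium sulfate stimulus; B-score of peak minus minimum fluorescence over baseline after thallium stimulus; more negative B-score means stronger Kir2.1 block with less thallium influx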
RGS4 inh: human RGS4 inhibition | 310,000 compounds, 0.45% hits | AID 463165 | HEK293 M3R/RGS4 inducible, Fluo-4 calcium flux; stronger effect = higher value; triggered by carbachol at its EC20 | P49798 | B-score at 10 µM;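 active = B-score, a plate-corrected calcium signal, over three deviations above library mean, with baseline fluorescence within five deviations of library mean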;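 note: RGS4 expression induced by doxycycline in cells with stable M3 receptor; B-score is computed from the integrated fluorescence ratio over baseline after carbachol; higher B-score means a larger calcium signal and so more RGS4 inhibition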
Target sequence (P49798 whole entry, looked up): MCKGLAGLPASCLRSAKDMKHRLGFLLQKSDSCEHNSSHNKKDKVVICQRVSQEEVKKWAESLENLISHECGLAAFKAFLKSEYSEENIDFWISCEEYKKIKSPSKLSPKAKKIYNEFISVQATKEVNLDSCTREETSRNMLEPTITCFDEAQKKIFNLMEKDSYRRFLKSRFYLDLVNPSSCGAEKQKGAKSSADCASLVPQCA
RGS4 block valid: validation of RGS4 inhibitors | shares compounds with RGS4 inh | HEK293 M3R/RGS4, carbachol calcium Fluo-4 fluorescence; carbachol added at its EC20; 0 = buffer wells, 100 = carbachol control | calcium response, % at 10 µM | 1,700 compounds, 65% hits | AID 492999;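 active = duplicate-averaged calcium response above the buffer-only control mean plus 5 SD of those controls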;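 note: integrated fluorescence ratio F max minus min over baseline F0; higher response in RGS4-induced cells means RGS4 inhibition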
RGS4 uninduced: non-induced cell nonspecific activity of RGS4 inhibitors. shares compounds with RGS4 inh. HEK293 M3R non-induced, carbachol calcium Fluo-4; submaximal (EC20) carbachol stimulus; buffer wells 0%, carbachol control wells 100%. activity (percent), % at 10 µM. 1,900 compounds, 20% hits; call rule not given here;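 note: RGS4 induction absent so cells express M3R without RGS4; higher means more calcium signal and flags a non-specific hit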
RGS4 inh ctr2: second RGS4 inhibitor counter-screen in uninduced cells lacking carbachol. shares compounds with RGS4 inh. HEK293 M3R/RGS4 non-induced, Fluo-4 calcium, no carbachol; normalised: buffer wells 0%, carbachol wells 100%. calcium response (agonist-mode artifact), % at 10 µM. 1,900 compounds, 22% hits. AID 493001;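 active = duplicate-averaged calcium rise in uninduced cells above buffer wells' mean plus 5 SD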
Each line names hits and unclear results; the compound was inactive in the other large screens (follow-up assays come after a bar, where shown).

N=c1c(S(=O)(=O)c2ccccc2)cc2c(=O)n3ccccc3nc2n1Cc1ccco1	none
CCSc1n[nH]c2nc3c(c(=O)n12)C1(CCCC1)Cc1ccccc1-3	none | RGS4 uninduced inactive | RGS4 inh ctr2 inactive
Cc1cc(C)cc(N(CC(=O)NCc2ccc(F)cc2)C(=O)c2snc(C(N)=O)c2N)c1	none
O=C(CSc1cccc2cccnc12)Nc1ccc(S(=O)(=O)N2CCOCC2)cc1	none
COc1ccccc1NC(=O)Nc1sccc1-c1nc2ccccc2s1	none
Oc1ccc(Br)cc1/C=N/n1c(C2CCCCC2)n[nH]c1=S	RGS4 inh 5.68 | RGS4 block valid 5.0% | RGS4 uninduced inactive | RGS4 inh ctr2 inactive
Oc1ccc(C2Nc3cccc4cccc(c34)N2)c(O)c1	RGS4 inh 7.7 | RGS4 block valid 9.5% | RGS4 uninduced inactive | RGS4 inh ctr2 inactive
COc1ccc2cc(-c3[nH]ncc3CN3CCCN(c4ccccc4)CC3)ccc2c1	RGS4 inh 5.55 | RGS4 block valid 20.5% | RGS4 uninduced 40.5% | RGS4 inh ctr2 inactive
CC1CCCCC1NC(=O)CCn1c(=O)oc2ccccc21 (centres undefined)	none
Cc1ccc(-c2cn(-c3ccccc3)c(SCC(N)=O)n2)cc1C	RGS4 inh 4.7 | RGS4 block valid 9.5% | RGS4 uninduced inactive | RGS4 inh ctr2 inactive
Cc1ccccc1Cn1nnc(C(=O)Nc2ccc3c(c2)OCCO3)c1N	none
c1ccc2c(c1)NC1(CCCCC1)n1c-2nc2ccccc21	none
CCOc1ccc2cc(/C=C/C(=O)c3ccco3)c(Cl)nc2c1	none | RGS4 block valid inactive | RGS4 uninduced inactive | RGS4 inh ctr2 40.0%
Cc1ccccc1/C=C/C(=O)c1ccc([N+](=O)[O-])o1	RGS4 inh 6.65 | RGS4 block valid 24.5% | RGS4 uninduced inactive | RGS4 inh ctr2 inactive
COc1ccccc1Cn1c(=O)oc2ccc(C)cc21	none
O=C(N/N=C\c1cc(Br)c(Br)o1)c1cncc(Br)c1	none
O=C1NC(c2ccccc2)=C(c2nc3ccccc3s2)C(c2ccccc2)N1 (centres undefined)	none | RGS4 uninduced 30% | RGS4 inh ctr2 26%
O=C(Nc1nnc(-c2ccc(Cl)cc2)o1)c1nc2ccccc2s1	none
Cc1noc(NS(=O)(=O)c2ccc(NC(=O)c3nn(-c4ccccc4)ccc3=O)cc2)c1C	none | RGS4 block valid inactive | RGS4 uninduced inactive | RGS4 inh ctr2 inactive
CCN(CC)CCCN(C(=O)c1ccccc1C)c1nc(-c2ccc(OC)cc2)cs1	none
CC(C)N1C[C@@]23C=C[C@@H](O2)C(C(=O)OCc2ccccc2)[C@H]3C1=O (some centres undefined)	none
c1ccc(Nc2nc(N3CCCCC3)nc(N3CCCCC3)n2)cc1	RGS4 inh 5.18 | RGS4 block valid 26.5% | RGS4 uninduced inactive | RGS4 inh ctr2 inactive
O=C(CSc1nnc(Cc2ccc3c(c2)OCO3)n1C1CCCCC1)NC1CCCC1	none
O=C(COc1ccc(Br)cc1)N(Cc1ccccc1)c1ccccn1	none
CN(C)CCCNc1ncnc2scc(-c3ccccc3)c12	none
COC(=O)c1sc(N2C(=O)C(=O)/C(=C(/O)c3ccccc3)C2c2ccco2)nc1C (centres undefined)	none | RGS4 block valid inactive | RGS4 uninduced inactive | RGS4 inh ctr2 inactive
COc1ccc(CC(=O)Nc2ccc(-c3nnc(-c4ccccc4)o3)cc2)cc1OC	none
COC(=O)/C=C/C(=O)Nc1cccc(C(F)(F)F)c1	RGS4 inh 6.69 | RGS4 block valid 13.0% | RGS4 uninduced 44.0% | RGS4 inh ctr2 inactive
CCCCN(CC)C(=O)c1ccc(Cl)cc1	none
COc1ccc(NC(=O)c2nc[nH]c2C(=O)N[C@H](C)c2ccccc2)cc1	RGS4 inh 7.64 | RGS4 block valid 17.5% | RGS4 uninduced inactive | RGS4 inh ctr2 inactive
CCCCCCc1ccc(-c2ncc(N)cn2)cc1	RGS4 inh 6.7 | RGS4 block valid 29.0% | RGS4 uninduced 61.0% | RGS4 inh ctr2 inactive
Clc1ccc2[nH]c3c(c2c1)CCc1cn[nH]c1-3	RGS4 inh 11.1 | RGS4 block valid 75.0% | RGS4 uninduced 40.5% | RGS4 inh ctr2 27.0%
COCCCNC(=O)c1cn(CCOC)c(=O)c2c1c1ccccc1n2C	none
CCC1(CC)Cc2ccccc2-c2nc(NCCCO)[nH]c(=O)c21	RGS4 inh 37 | RGS4 block valid 71% | RGS4 uninduced 53% | RGS4 inh ctr2 7.5%
O=C(Oc1ccc(C(=S)N2CCOCC2)cc1)c1ccc([N+](=O)[O-])cc1[N+](=O)[O-]	none
CCOC(=O)CNc1ccc(OC(F)(F)F)cc1	none
Nc1ccc(-c2nc3ccccc3[nH]2)cc1	none
COc1ccc(NC(=O)C(c2ccc(C)cc2)N(C)C(=O)CC2NC(=O)NC2=O)cc1 (centres undefined)	none
COC(=O)Cc1[nH]nc2c1C1(C(=O)N(Cc3ccccc3)c3ccccc31)C(C#N)=C(N)O2 (centres undefined)	none | RGS4 uninduced inactive | RGS4 inh ctr2 inactive
Oc1c(Br)cc(Cl)cc1C=Nc1ccc(N2CCOCC2)cc1	none | RGS4 uninduced inactive | RGS4 inh ctr2 26.0%
COc1cc(OC)cc(-c2cc(N)n(S(=O)(=O)c3cccc4nsnc34)n2)c1	RGS4 inh 4.81 | RGS4 block valid 8.0% | RGS4 uninduced inactive | RGS4 inh ctr2 inactive
Cc1nc2ccc(NC(=S)NC3CCCCC3)cc2nc1C	none
COc1ccc(NC(=O)Cn2nnc(C(=O)NCc3ccco3)c2N)c(OC)c1	none
CCc1ccc(S(=O)(=O)Nc2ccc(O)c3ccccc23)cc1	RGS4 inh 4.7 | RGS4 block valid 10.0% | RGS4 uninduced inactive | RGS4 inh ctr2 inactive
Cn1c(OCc2ccco2)nc2c1c(=O)n(Cc1ccc(Cl)c(Cl)c1)c(=O)n2C	RGS4 inh 5.94 | RGS4 block valid 6.5% | RGS4 uninduced inactive | RGS4 inh ctr2 inactive
COC(=O)c1cc2cc(NS(=O)(=O)c3ccc(C)cc3)ccc2s1	none
CC(=O)NC1=NC(=O)/C(=C/c2cc(C)n(-c3cccc(C(=O)O)c3)c2C)S1	none (no result: MrgX1 PAM, MrgX1 antagonist, MrgX1 agonist)

High-throughput results: PubChem, Johns Hopkins Ion Channel Center
